ChEMBL document CHEMBL5058577, “EUbOPEN Chemogenomics Library 2 (Multiplex)” (2022)

Test system: Fibroblast
Assay: Multiplex assay against human fibroblast
Format: toxicity, cell-based
In short: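 Values for tubulin, mitochondrial-mass and membrane-permeability phenotypes are per cents of cells with healthy nuclei. These cells were identified by CellPathfinder machine-learning gating of live cells that had been stained at seeding with Hoechst33342, BioTracker Green Microtubule Cytoskeleton Dye, MitoTracker Red and Annexin V Alexa Fluor 680 and imaged on a CQ1 microscope at 37°C and 5% CO2 after compound addition. The gating first set Hoechst high-intensity objects apart from normal cells, then split normal cells into healthy, pyknosed or fragmented nuclei, and pyknosed cells into mitotic or apoptotic.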

[1] = 12 h, 1 µM, compound concentration 1 uM, replicate 1
[2] = 12 h, 1 µM, compound concentration 1 uM, replicate 2
[3] = 12 h, 10 µM, compound concentration 10 uM, replicate 1
[4] = 12 h, 10 µM, compound concentration 10 uM, replicate 2
[5] = 24 h, 1 µM, compound concentration 1 uM, replicate 1
[6] = 24 h, 1 µM, compound concentration 1 uM, replicate 2
[7] = 24 h, 10 µM, compound concentration 10 uM, replicate 1
[8] = 24 h, 10 µM, compound concentration 10 uM, replicate 2
[9] = 48 h, 1 µM, compound concentration 1 uM, replicate 1
[10] = 48 h, 1 µM, compound concentration 1 uM, replicate 2
[11] = 48 h, 10 µM, compound concentration 10 uM, replicate 1
[12] = 48 h, 10 µM, compound concentration 10 uM, replicate 2

In the case of `CCCCC(=O)N(Cc1ccc(-c2ccccc2-c2nnn[nH]2)cc1)[C@H](C(=O)O)C(C)C`, the “Population Apoptotic (%)” value [1] is reported as 45%, the “Population Fragmented Nuclei (%)” value [1] is reported as 9% and the “Population Healthy Nuclei (%)” value [1] is reported as 74%. The “Population Hoechst High Intensity Objects (%)” value [1] was 4%, the “Population Membrane Permeable-Phenotype (%)” value [1] was 0% and the “Population Mitochondria Different-Phenotype (%)” value [1] was 0%. For the same molecule, the “Population Mitotic Cells (%)” value [1] was 54%, the “Population Normal (%)” value [1] was 95% and the “Population Pyknosed Nuclei (%)” value [1] was 16%. The “Population Tubulin-Different-Phenotype (%)” value [1] was 20%, the “Total Cell Count” value [1] was 143 and the “Population Apoptotic (%)” value [2] was 44%. For the same molecule, the “Population Fragmented Nuclei (%)” value [2] was 21%, the “Population Healthy Nuclei (%)” value [2] was 54% and the “Population Hoechst High Intensity Objects (%)” value [2] was 3%. For the same molecule, the “Population Membrane Permeable-Phenotype (%)” value [2] was 8%, the “Population Mitochondria Different-Phenotype (%)” value [2] was 6% and the “Population Mitotic Cells (%)” value [2] was 55%. The “Population Normal (%)” value [2] was 96%, the “Population Pyknosed Nuclei (%)” value [2] was 24% and the “Population Tubulin-Different-Phenotype (%)” value [2] was 36%. The “Total Cell Count” value [2] was 156, the “Population Apoptotic (%)” value [3] was 37% and the “Population Fragmented Nuclei (%)” value [3] was 20%. For the same molecule, the “Population Healthy Nuclei (%)” value [3] was 56%, the “Population Hoechst High Intensity Objects (%)” value [3] was 0% and the “Population Membrane Permeable-Phenotype (%)” value [3] was 3%. For the same molecule, the “Population Mitochondria Different-Phenotype (%)” value [3] was 3%, the “Population Mitotic Cells (%)” value [3] was 62% and the “Population Normal (%)” value [3] was 100%. The “Population Pyknosed Nuclei (%)” value [3] was 22%, the “Population Tubulin-Different-Phenotype (%)” value [3] was 23% and the “Total Cell Count” value [3] was 106. The “Population Fragmented Nuclei (%)” value [4] was 27%, the “Population Healthy Nuclei (%)” value [4] was 42% and the “Population Hoechst High Intensity Objects (%)” value [4] was 3%. The “Population Membrane Permeable-Phenotype (%)” value [4] was 11%, the “Population Mitochondria Different-Phenotype (%)” value [4] was 11% and the “Population Normal (%)” value [4] was 96%. The “Population Pyknosed Nuclei (%)” value [4] was 29%, the “Population Tubulin-Different-Phenotype (%)” value [4] was 51% and the “Total Cell Count” value [4] was 130. The “Population Apoptotic (%)” value [5] was 66%, the “Population Fragmented Nuclei (%)” value [5] was 15% and the “Population Healthy Nuclei (%)” value [5] was 70%. For the same molecule, the “Population Hoechst High Intensity Objects (%)” value [5] was 0%, the “Population Membrane Permeable-Phenotype (%)” value [5] was 1% and the “Population Mitochondria Different-Phenotype (%)” value [5] was 2%. The “Population Mitotic Cells (%)” value [5] was 33%, the “Population Normal (%)” value [5] was 99% and the “Population Pyknosed Nuclei (%)” value [5] was 14%. The “Population Tubulin-Different-Phenotype (%)” value [5] was 17%, the “Total Cell Count” value [5] was 146 and the “Population Apoptotic (%)” value [6] was 38%. The “Population Fragmented Nuclei (%)” value [6] was 21%, the “Population Healthy Nuclei (%)” value [6] was 52% and the “Population Hoechst High Intensity Objects (%)” value [6] was 2%. The “Population Membrane Permeable-Phenotype (%)” value [6] was 2%, the “Population Mitochondria Different-Phenotype (%)” value [6] was 1% and the “Population Mitotic Cells (%)” value [6] was 61%. For the same molecule, the “Population Normal (%)” value [6] was 97%, the “Population Pyknosed Nuclei (%)” value [6] was 25% and the “Population Tubulin-Different-Phenotype (%)” value [6] was 25%. The “Total Cell Count” value [6] was 145, the “Population Apoptotic (%)” value [7] was 48% and the “Population Fragmented Nuclei (%)” value [7] was 18%. The “Population Healthy Nuclei (%)” value [7] was 56%, the “Population Hoechst High Intensity Objects (%)” value [7] was 2% and the “Population Membrane Permeable-Phenotype (%)” value [7] was 0%. For the same molecule, the “Population Mitochondria Different-Phenotype (%)” value [7] was 1%, the “Population Mitotic Cells (%)” value [7] was 51% and the “Population Normal (%)” value [7] was 97%. The “Population Pyknosed Nuclei (%)” value [7] was 25%, the “Population Tubulin-Different-Phenotype (%)” value [7] was 31% and the “Total Cell Count” value [7] was 110. The “Population Apoptotic (%)” value [8] was 35%, the “Population Fragmented Nuclei (%)” value [8] was 25% and the “Population Healthy Nuclei (%)” value [8] was 44%. The “Population Hoechst High Intensity Objects (%)” value [8] was 4%, the “Population Membrane Permeable-Phenotype (%)” value [8] was 9% and the “Population Mitochondria Different-Phenotype (%)” value [8] was 10%. The “Population Mitotic Cells (%)” value [8] was 64%, the “Population Normal (%)” value [8] was 95% and the “Population Pyknosed Nuclei (%)” value [8] was 29%. The “Population Tubulin-Different-Phenotype (%)” value [8] was 65%, the “Total Cell Count” value [8] was 130 and the “Population Apoptotic (%)” value [9] was 80%. The “Population Fragmented Nuclei (%)” value [9] was 18%, the “Population Healthy Nuclei (%)” value [9] was 71% and the “Population Hoechst High Intensity Objects (%)” value [9] was 6%. The “Population Membrane Permeable-Phenotype (%)” value [9] was 0%, the “Population Mitochondria Different-Phenotype (%)” value [9] was 1% and the “Population Mitotic Cells (%)” value [9] was 20%. For the same molecule, the “Population Normal (%)” value [9] was 93%, the “Population Pyknosed Nuclei (%)” value [9] was 10% and the “Population Tubulin-Different-Phenotype (%)” value [9] was 17%. The “Total Cell Count” value [9] was 153, the “Population Apoptotic (%)” value [10] was 40% and the “Population Fragmented Nuclei (%)” value [10] was 27%. The “Population Healthy Nuclei (%)” value [10] was 51%, the “Population Hoechst High Intensity Objects (%)” value [10] was 3% and the “Population Membrane Permeable-Phenotype (%)” value [10] was 1%. For the same molecule, the “Population Mitochondria Different-Phenotype (%)” value [10] was 3%, the “Population Mitotic Cells (%)” value [10] was 59% and the “Population Normal (%)” value [10] was 96%. For the same molecule, the “Population Pyknosed Nuclei (%)” value [10] was 21%, the “Population Tubulin-Different-Phenotype (%)” value [10] was 33% and the “Total Cell Count” value [10] was 155. For the same molecule, the “Population Apoptotic (%)” value [11] was 64%, the “Population Fragmented Nuclei (%)” value [11] was 28% and the “Population Healthy Nuclei (%)” value [11] was 56%. The “Population Hoechst High Intensity Objects (%)” value [11] was 4%, the “Population Membrane Permeable-Phenotype (%)” value [11] was 0% and the “Population Mitochondria Different-Phenotype (%)” value [11] was 5%. For the same molecule, the “Population Mitotic Cells (%)” value [11] was 35%, the “Population Normal (%)” value [11] was 95% and the “Population Pyknosed Nuclei (%)” value [11] was 15%. The “Population Tubulin-Different-Phenotype (%)” value [11] was 30%, the “Total Cell Count” value [11] was 112 and the “Population Apoptotic (%)” value [12] was 57%. For the same molecule, the “Population Fragmented Nuclei (%)” value [12] was 39%, the “Population Healthy Nuclei (%)” value [12] was 39% and the “Population Membrane Permeable-Phenotype (%)” value [12] was 7%. The “Population Mitotic Cells (%)” value [12] was 42%, the “Population Pyknosed Nuclei (%)” value [12] was 20% and the “Population Tubulin-Different-Phenotype (%)” value [12] was 69%. For the same molecule, the “Total Cell Count” value [12] was 141.
